In ChEMBL document CHEMBL1135651 (J Med Chem, 2002):
Active and inactive are the calls of the source. The rule behind the calls is not given here.

Legend:
[1] = test system: Rattus norvegicus; experiment: The percentage growth of paw after injection of carrageneen at a dose of 10 mg/kg dose; assay type: functional
Summary of the method: (§1)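 Wistar rats (250 g) given drug intraperitoneally, 10 or 30 mg/kg, from a 10 mg/mL DMSO solution. After 1 h, 0.1 mL 1% lambda carrageenan was injected into the right hind paw plantar region. At 3 h, rats were euthanized with nembutal (100 mg/kg) and paws cut at the ankle. Swelling was taken as % weight increase over the control paw. Mean ± SD, n = 6.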

[2] = test system: Rattus norvegicus; experiment: The percentage growth of paw after injection of carrageneen at a dose of 30 mg/kg dose; assay type: functional; summary of the method: as §1
[3] = target: T1, Prostaglandin G/H synthase 1 (Homo sapiens, UniProt P23219); experiment: The inhibitory activity against Prostaglandin G/H synthase 1 measured as TXB2 production after blood coagulation using human Whole blood assay
[4] = test system: Rattus norvegicus; experiment: The percentage growth of paw after injection of carrageneen at a dose of 30 mg/kg dose; Toxic; assay type: functional, organism-based; parameters: dose 30 mg/kg; summary of the method: as §1
[5] = target: T2, Prostaglandin G/H synthase 2 (Homo sapiens, UniProt P35354); experiment: The inhibitory activity against cyclooxygenase Prostaglandin G/H synthase 2 (COX-2) measured as PGE-2 production after stimulation by lipopolysaccharide (LPS) using human Whole blood assay
T2 sequence (P35354 whole entry): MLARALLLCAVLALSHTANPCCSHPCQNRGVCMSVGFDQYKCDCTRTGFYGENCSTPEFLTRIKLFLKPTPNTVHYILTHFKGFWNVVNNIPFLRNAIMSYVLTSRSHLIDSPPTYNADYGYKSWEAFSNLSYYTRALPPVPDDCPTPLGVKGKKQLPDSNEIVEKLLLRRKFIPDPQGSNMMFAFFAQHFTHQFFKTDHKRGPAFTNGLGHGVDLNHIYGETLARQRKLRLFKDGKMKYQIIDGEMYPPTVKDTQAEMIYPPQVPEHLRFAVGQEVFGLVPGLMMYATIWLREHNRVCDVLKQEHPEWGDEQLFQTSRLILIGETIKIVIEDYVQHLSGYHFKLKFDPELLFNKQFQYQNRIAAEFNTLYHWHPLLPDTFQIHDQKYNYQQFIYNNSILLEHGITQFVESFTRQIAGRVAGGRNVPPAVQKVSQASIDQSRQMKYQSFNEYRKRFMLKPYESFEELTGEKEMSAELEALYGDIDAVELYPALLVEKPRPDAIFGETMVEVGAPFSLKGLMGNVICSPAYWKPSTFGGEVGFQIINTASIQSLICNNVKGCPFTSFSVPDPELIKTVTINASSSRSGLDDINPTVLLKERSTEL

[6] = target: T1, Prostaglandin G/H synthase 1; experiment: The inhibitory activity against cyclooxygenase Prostaglandin G/H synthase 1 measured as TXB2 production after blood coagulation using human Whole blood assay: NI means no inhibition
Summary of the method: (§2)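 Human whole blood; COX-1 activity read as TXB2 produced during blood coagulation. Each drug run in triplicate over 100 to 0.01 μM. IC50 calculated from the concentration series. No inhibition at 100 μM recorded as ni.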

[7] = target: T3, Prostaglandin G/H synthase 2 (Homo sapiens) (UniProt P35354); experiment: The inhibitory activity against cyclooxygenase Prostaglandin G/H synthase 2 (COX-2) measured as PGE-2 production after stimulation by lipopolysaccharide (LPS) using human Whole blood assay:NI means no inhibition
T3 sequence (whole entry): T2 sequence (P35354 whole entry)

[8] = target: T1, Prostaglandin G/H synthase 1; experiment: The inhibitory activity against Prostaglandin G/H synthase 1 measured as TXB2 production after blood coagulation using human Whole blood assay: NI means no inhibition; summary of the method: as §2

T1 sequence (P23219 whole entry): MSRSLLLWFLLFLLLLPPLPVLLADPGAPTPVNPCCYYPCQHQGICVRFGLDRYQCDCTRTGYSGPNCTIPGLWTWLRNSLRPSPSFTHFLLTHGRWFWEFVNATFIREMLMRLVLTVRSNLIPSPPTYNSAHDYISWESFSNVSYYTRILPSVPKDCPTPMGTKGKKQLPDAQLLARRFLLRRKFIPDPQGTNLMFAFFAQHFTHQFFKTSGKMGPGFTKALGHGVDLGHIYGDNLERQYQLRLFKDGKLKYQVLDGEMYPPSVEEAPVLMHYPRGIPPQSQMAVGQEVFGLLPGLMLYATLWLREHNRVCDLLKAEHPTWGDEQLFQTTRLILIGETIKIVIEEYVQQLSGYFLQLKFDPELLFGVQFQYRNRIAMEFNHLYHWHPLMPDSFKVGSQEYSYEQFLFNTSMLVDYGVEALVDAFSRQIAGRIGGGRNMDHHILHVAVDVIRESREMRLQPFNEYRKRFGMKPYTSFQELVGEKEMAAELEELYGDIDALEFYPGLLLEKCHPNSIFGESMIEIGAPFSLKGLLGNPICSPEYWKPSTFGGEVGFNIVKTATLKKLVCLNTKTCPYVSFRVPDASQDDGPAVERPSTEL

Structure (SMILES)	Growth [1]	Growth [2]	further results
CS(=O)(=O)Nc1ccc([N+](=O)[O-])cc1Oc1ccccc1 [NIMESULIDE]	58%	54%	–
O=S(=O)(Nc1ccncc1Oc1ccccc1)C(F)(F)F	74.7%	54.1%	–
CS(=O)(=O)Nc1ccncc1Oc1ccccc1	–	–	IC50 [3]: 4.9 µM; Growth [4]: Toxic; IC50 [5]: 37.5 µM
CN(c1ccc([N+](=O)[O-])cc1Oc1ccccc1)S(C)(=O)=O	84.6%	65.6%	NI [6]: inactive
CS(=O)(=O)Nc1cccnc1Oc1ccccc1	–	–	inhibition [7]: inactive; inhibition [8]: inactive
